Bioassay records from PubChem BioAssay.
IMP-1 inhibitor – blocks Pseudomonas aeruginosa IMP-1 metallo-beta-lactamase; purified IMP-1, nitrocefin hydrolysis, epi-absorbance fluorescence; inhibition, % at 5.6 µM; hit rate 0.45% among 290,000;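 active = inhibition above the mean plus 3 SD of all compounds in the same screening run, cut at about 4.5% in these data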;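 note: 0% = IMP-1 with DMSO and 100% = DMSO wells lacking enzyme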
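system = purified recombinant IMP-1 beta-lactamase | amount = 0.2 nM IMP-1, as dispensed | medium = HEPES buffer pH 7.1 with ZnSO4 and Brij 35 | times = 25 °C, 15 min preincubation, 25 min reaction | detection = plate fluorescence quenching by hydrolysis product, ex 480/em 530 nm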
PHOSPHO1 inh – PHOSPHO1 (human) inhibition; Q8TCT1; recombinant PHOSPHO1, absorbance phosphatase assay; inhibition, % at 13.3 µM; hit rate 1.1% among 290,000; AID 1565; in the data active = inhibition above about 60%
Target sequence (Q8TCT1 whole entry, looked up): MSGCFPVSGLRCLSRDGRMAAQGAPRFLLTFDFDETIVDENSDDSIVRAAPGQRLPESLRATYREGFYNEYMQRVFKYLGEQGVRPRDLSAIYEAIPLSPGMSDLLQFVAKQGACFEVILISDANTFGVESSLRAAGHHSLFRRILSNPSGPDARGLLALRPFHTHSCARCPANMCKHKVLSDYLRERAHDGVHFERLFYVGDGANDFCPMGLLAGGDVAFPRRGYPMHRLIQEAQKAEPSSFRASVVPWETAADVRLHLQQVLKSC
CR mimetic SO – caloric restriction mimetics inhibiting age-related superoxide in yeast; S. cerevisiae aged cells, superoxide DHE fluorescence; stronger effect = lower value; superoxide response (% of plate mean), % at 10 µM; hit rate 0.18% among 330,000; AID 2690;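 active = superoxide response under a set limit, about three screen SD below normal, cut at about 65% in these data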;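 note: yeast aged for seven days with compound at 30 °C before DHE staining; 100% = average MFI of all compound-treated wells on the plate with controls excluded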
PvdQ inh – P. aeruginosa PvdQ acylase inhibition; purified PvdQ acylase, fluorescence plate reader; inhibition, % at 10 µM; hit rate 0.063% among 340,000; AID 488965; in the data active = inhibition above about 30%, passing the limit was not always enough;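 note: 0% = vehicle neutral wells and 100% = reference inhibitor wells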
VIM-2 inhibitor – blocks Pseudomonas aeruginosa VIM-2 metallo-beta-lactamase | purified VIM-2, nitrocefin hydrolysis, epi-absorbance fluorescence | inhibition, % at 5.6 µM | hit rate 0.89% among 290,000 | AID 1527;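 active = inhibition above the mean of all tested compounds plus 3 SD, cutoff set per screening run, cut at about 7.5% in these data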;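 note: red hydrolysis product quenches plate fluorescence so inhibitors raise well fluorescence; 0% = enzyme with DMSO and 100% = DMSO without enzyme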
Starred values were filed as active, the others as inactive; ! = a repeat was not active. In the library only some 2.2% were active in any assay of this set; here they are far more common.

Screening CCn1c(SCC(=O)Nc2ccc(N(C)C)cc2)nnc1-c1cccc(C)c1 returned IMP-1 inhibitor -2, PHOSPHO1 inh 79*, CR mimetic SO 109, PvdQ inh 2 and VIM-2 inhibitor -3.
For Cc1ccc(S(=O)(=O)N2CCN(c3ccnc4cc(Cl)ccc34)CC2)cc1 the results were IMP-1 inhibitor 0, PHOSPHO1 inh 37, CR mimetic SO 96, PvdQ inh -14 and VIM-2 inhibitor 10*.
Cc1nc2c(c(=O)c3ccccc3n2C)c(=O)n1-c1ccc(F)cc1 was read as IMP-1 inhibitor -1, PHOSPHO1 inh -2, CR mimetic SO 100, PvdQ inh -9 and VIM-2 inhibitor 8.0*.
`Cc1c(Cl)cccc1NC(=O)c1ccccc1-c1ccccc1C(=O)O` gave IMP-1 inhibitor -7, PHOSPHO1 inh 50, CR mimetic SO 107, PvdQ inh 2 and VIM-2 inhibitor 0.
For O=C(CSc1nc2ccccc2nc1SCC(=O)N1CCCCC1)N1CCCCC1 the results were IMP-1 inhibitor -1, PHOSPHO1 inh 71*, CR mimetic SO 112, PvdQ inh -1 and VIM-2 inhibitor 1.
Screening COc1ccccc1/C=C/C=c1\sc2nc(=O)c(Cc3ccccc3)nn2c1=O returned IMP-1 inhibitor 7.9*, PHOSPHO1 inh 27, CR mimetic SO 92, PvdQ inh 5 and VIM-2 inhibitor 1.
`CCOC(=O)CC(C#N)c1cn(C)c2ccccc12` (configuration not stated) gave IMP-1 inhibitor 0, PHOSPHO1 inh 34, CR mimetic SO 120, PvdQ inh 38* and VIM-2 inhibitor -1.
`Oc1ccccc1CC=NC1CCCCC1` gave PvdQ inh -8.
Cc1occc1-c1nnc(SCC(=O)O)n1-c1ccccc1 was read as IMP-1 inhibitor -1, PHOSPHO1 inh 25, CR mimetic SO 93, PvdQ inh -13 and VIM-2 inhibitor 1.
Screening CC(C)(C)CC(=O)Nc1cccc2c1CCCC2 returned IMP-1 inhibitor 6.9*, PHOSPHO1 inh 2, CR mimetic SO 123, PvdQ inh -8 and VIM-2 inhibitor -1.
Screening COc1ccc(-c2csc3nc(C(C)C)oc(=O)c23)cc1OC returned IMP-1 inhibitor 0, PHOSPHO1 inh 37, CR mimetic SO 101, PvdQ inh -14 and VIM-2 inhibitor -1.
Screening Cc1n[nH]c(C)c1CCNC(=O)C1CCC(=O)N(CCc2cccc(F)c2)C1 (configuration not stated) returned IMP-1 inhibitor -1, PHOSPHO1 inh 17, CR mimetic SO 97, PvdQ inh 3 and VIM-2 inhibitor -1.
For C=CCOC(=O)c1ccc(-n2cnc(C)n2)nc1 the results were IMP-1 inhibitor -2, PHOSPHO1 inh 44, CR mimetic SO 105, PvdQ inh 71* and VIM-2 inhibitor 2.
For O=C(Cc1cc(=O)[nH][nH]1)N/N=C/c1c(Cl)cccc1Cl the results were IMP-1 inhibitor 7.5*!, PHOSPHO1 inh -9, CR mimetic SO 97, PvdQ inh 3 and VIM-2 inhibitor 2.
Screening Oc1c(C(c2ccco2)N2CCOCC2)sc2ncnn12 (configuration not stated) returned IMP-1 inhibitor -1, PHOSPHO1 inh 90*, CR mimetic SO 82, PvdQ inh -6 and VIM-2 inhibitor 0.
Screening CCCCN1CNC(=S)N(c2ccccc2OCC)C1 returned IMP-1 inhibitor 0, PHOSPHO1 inh 9, CR mimetic SO 98, PvdQ inh -2 and VIM-2 inhibitor 3.
For Clc1ccccc1-c1nnc2sc(-c3ccncc3)nn12 the results were IMP-1 inhibitor -3, PHOSPHO1 inh 9, CR mimetic SO 93, PvdQ inh 1 and VIM-2 inhibitor -4.
Screening O=C1NC(=S)N/C1=C/c1cc([N+](=O)[O-])ccc1O returned IMP-1 inhibitor -2, PHOSPHO1 inh 82*, CR mimetic SO 106, PvdQ inh -16 and VIM-2 inhibitor 0.
Screening Cc1cccc(NC(=O)Cc2ccc(-c3ccccc3)cc2)n1 returned IMP-1 inhibitor 12*, PHOSPHO1 inh 34, CR mimetic SO 102, PvdQ inh -13 and VIM-2 inhibitor 0.
`Cc1ccc2c(c1)c1ncnc(N3CCOCC3)c1n2C` gave IMP-1 inhibitor -4, PHOSPHO1 inh 24, CR mimetic SO 108, PvdQ inh -28 and VIM-2 inhibitor 7.7*.
Screening COc1cccc(N2C(=O)C(Cc3c[nH]c4ccccc34)NC2=S)c1 (configuration not stated) returned IMP-1 inhibitor -3, PHOSPHO1 inh 1, CR mimetic SO 110, PvdQ inh -4 and VIM-2 inhibitor -2.
For CCCCNS(=O)(=O)c1ccc(Br)cc1N1CCC[C@H]1CO the results were CR mimetic SO 115 and PvdQ inh -14.
`Nc1ccc(C(CC(=O)O)n2cccc2)cc1` (configuration not stated) gave IMP-1 inhibitor -5, PHOSPHO1 inh -26, CR mimetic SO 114, PvdQ inh -9 and VIM-2 inhibitor -1.
`CC(C)C(NC(=O)COc1ccc2ccccc2c1)C(=O)N/N=C/C=C/c1ccccc1` (configuration not stated) gave IMP-1 inhibitor -4, PHOSPHO1 inh 93*, CR mimetic SO 126, PvdQ inh -11 and VIM-2 inhibitor -6.
For COC1=CC(=O)[C@@]2([C@@H]1O)[C@@H](Cl)C[C@]13C(OC)=C(OC)C(=O)C[C@]21CCN3C the results were CR mimetic SO 101 and PvdQ inh 0.
Cc1ccc2oc(C(=O)NCc3ncc(C)[nH]3)c(C)c2c1 was read as IMP-1 inhibitor 2, PHOSPHO1 inh 27, CR mimetic SO 99, PvdQ inh -6 and VIM-2 inhibitor 0.
For CCOC(=O)c1cc2c(c(-c3ccccc3)n1)[C@H](CCO)N(S(=O)(=O)C(C)(C)C)C2 the results were PvdQ inh -12.
Screening Cc1cc(C(=O)Nc2sc3c(c2C#N)CCC(C(C)(C)C)C3)no1 (configuration not stated) returned IMP-1 inhibitor -3, PHOSPHO1 inh 40, CR mimetic SO 98, PvdQ inh -3 and VIM-2 inhibitor -2.
Screening COc1ccc2nc(NC(=O)CSc3nccc(C)n3)sc2c1 returned IMP-1 inhibitor 0, PHOSPHO1 inh 2, CR mimetic SO 103, PvdQ inh -9 and VIM-2 inhibitor -1.
COc1ccc(Nc2nnc(-c3ccncc3)s2)cc1Cl was read as IMP-1 inhibitor 17*, PHOSPHO1 inh 26, CR mimetic SO 105, PvdQ inh -11 and VIM-2 inhibitor 1.
Screening O=C(c1cccc([N+](=O)[O-])c1)N1CCN(c2cccc(Cl)c2)CC1 returned IMP-1 inhibitor -3, PHOSPHO1 inh 3, CR mimetic SO 100, PvdQ inh 3 and VIM-2 inhibitor -4.
FC(F)(F)c1cnc(-n2cc[nH]c2=S)c(Cl)c1 was read as IMP-1 inhibitor -3, PHOSPHO1 inh 98*, CR mimetic SO 108, PvdQ inh -4 and VIM-2 inhibitor -3.
